Laboratory results as given in ChEMBL document CHEMBL4425110, “ICI 56,780 Optimization: Structure-Activity Relationship Studies of 7-(2-Phenoxyethoxy)-4(1H)-quinolones with Antimalarial Activity” (J Med Chem, 2016).
Calls of active or inactive are those of the source. The rule behind the calls is not given here.

Test system: Plasmodium falciparum
Assay: Antimalarial activity against Plasmodium falciparum W2
Assay type: functional, organism-based
Details: not given

Structure (SMILES) | EC50
CCCCc1cc2c(=O)c(C(=O)OC)c[nH]c2cc1OCCOc1ccccc1 | 0.039 nM
CCCCc1cc2c(=O)c(C(=O)NCCO)c[nH]c2cc1OCCOc1ccccc1 | 253 nM
CCCCc1cc2c(=O)c(Br)c(C)[nH]c2cc1OCCOc1ccccc1 | 2.6 nM
COC(=O)c1c[nH]c2ccc(OCCc3ccccc3)cc2c1=O | 24.6 nM

Test system: Plasmodium falciparum
Assay: Antimalarial activity against Plasmodium falciparum TM90-C2B
Assay type: functional, organism-based
Details: not given

Structure (SMILES) | EC50
CCCCc1cc2c(=O)c(C(=O)OC)c[nH]c2cc1OCCOc1ccccc1 | 7.89 nM
CCCCc1cc2c(=O)c(C(=O)NCCO)c[nH]c2cc1OCCOc1ccccc1 | 5890 nM
CCCCc1cc2c(=O)c(Br)c(C)[nH]c2cc1OCCOc1ccccc1 | 12.2 nM
COC(=O)c1c[nH]c2ccc(OCCc3ccccc3)cc2c1=O | 3050 nM

Test system: Plasmodium berghei
Assay: Antimalarial activity against Plasmodium berghei
Assay type: functional, organism-based
Details: not given
How it was run: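 In vitro liver-stage (exoerythrocytic) assay against P. berghei; the value is the EC50 (nM).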

Structure (SMILES) | EC50
CCCCc1cc2c(=O)c(C(=O)OC)c[nH]c2cc1OCCOc1ccccc1 | 0.052 nM
CCCCc1cc2c(=O)c(C(=O)NCCO)c[nH]c2cc1OCCOc1ccccc1 | 12.8 nM
CCCCc1cc2c(=O)c(Br)c(C)[nH]c2cc1OCCOc1ccccc1 | 2.12 nM
COC(=O)c1c[nH]c2ccc(OCCc3ccccc3)cc2c1=O | 6.97 nM

Test system: J774
Assay: Cytotoxicity against mouse J774 cells
Assay type: cell-based
Details: not given

Structure (SMILES) | EC50
CCCCc1cc2c(=O)c(C(=O)OC)c[nH]c2cc1OCCOc1ccccc1 | > 20000 nM
CCCCc1cc2c(=O)c(C(=O)NCCO)c[nH]c2cc1OCCOc1ccccc1 | > 20000 nM
CCCCc1cc2c(=O)c(Br)c(C)[nH]c2cc1OCCOc1ccccc1 | > 10000 nM
COC(=O)c1c[nH]c2ccc(OCCc3ccccc3)cc2c1=O | 2200 nM

Test system: Plasmodium falciparum
Assay: Resistance index, ratio of EC50 for Plasmodium falciparum TM90-C2B to EC50 for Plasmodium falciparum W2
Assay type: functional
Details: not given

Structure (SMILES) | Ratio EC50
CCCCc1cc2c(=O)c(C(=O)OC)c[nH]c2cc1OCCOc1ccccc1 | 202
CCCCc1cc2c(=O)c(C(=O)NCCO)c[nH]c2cc1OCCOc1ccccc1 | 23.3
CCCCc1cc2c(=O)c(Br)c(C)[nH]c2cc1OCCOc1ccccc1 | 4.69
COC(=O)c1c[nH]c2ccc(OCCc3ccccc3)cc2c1=O | 124

Test system: not listed separately
Assay: Liver blood index, ratio of EC50 for Plasmodium falciparum W2 to EC50 for Plasmodium berghei
Assay type: functional
Details: not given
How it was run: (§1)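 Liver-stage EC50 measured in vitro against P. berghei. Liver blood index is the blood-stage EC50 divided by the P. berghei EC50, using either W2 or TM90-C2B as the blood-stage strain.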

Structure (SMILES) | Ratio EC50
CCCCc1cc2c(=O)c(C(=O)OC)c[nH]c2cc1OCCOc1ccccc1 | 0.75
CCCCc1cc2c(=O)c(C(=O)NCCO)c[nH]c2cc1OCCOc1ccccc1 | 19.8
CCCCc1cc2c(=O)c(Br)c(C)[nH]c2cc1OCCOc1ccccc1 | 1.23
COC(=O)c1c[nH]c2ccc(OCCc3ccccc3)cc2c1=O | 3.53

Test system: not listed separately
Assay: Liver blood index, ratio of EC50 for Plasmodium falciparum TM90-C2B to EC50 for Plasmodium berghei
Assay type: functional
Details: not given
How it was run: as §1

Structure (SMILES) | Ratio EC50
CCCCc1cc2c(=O)c(C(=O)OC)c[nH]c2cc1OCCOc1ccccc1 | 152
CCCCc1cc2c(=O)c(C(=O)NCCO)c[nH]c2cc1OCCOc1ccccc1 | 460
CCCCc1cc2c(=O)c(Br)c(C)[nH]c2cc1OCCOc1ccccc1 | 5.75
COC(=O)c1c[nH]c2ccc(OCCc3ccccc3)cc2c1=O | 438

Test system: not listed separately
Assay: Solubility in pH 6.5 buffer by HPLC based UV spectroscopy
Assay type: physicochemical
Details: not given

Structure (SMILES) | solubility
CCCCc1cc2c(=O)c(C(=O)NCCO)c[nH]c2cc1OCCOc1ccccc1 | > 20 µM

Test system: Plasmodium berghei
Assay: Antimalarial activity against Plasmodium berghei infected in mouse assessed as inhibition of parasitemia at 50 mg/kg, po administered as single dose measured on day 3 post drug exposure relative to untreated control
Assay type: functional
Details: 72 h
How it was run: (§2)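 Two infected mice per compound were each given a single oral dose of 50 mg/kg, suspended in PEG400, on day 1 post-exposure. Parasitemia was assessed on days 3 and 6 post-exposure.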

Structure (SMILES) | inhibition in vivo at 50 mg/kg
CCCCc1cc2c(=O)c(C(=O)OC)c[nH]c2cc1OCCOc1ccccc1 | 76.9%
CCCCc1cc2c(=O)c(C(=O)NCCO)c[nH]c2cc1OCCOc1ccccc1 | 40%
CCCCc1cc2c(=O)c(Br)c(C)[nH]c2cc1OCCOc1ccccc1 | 100%
COC(=O)c1c[nH]c2ccc(OCCc3ccccc3)cc2c1=O | 7.69%

Test system: Plasmodium berghei
Assay: Antimalarial activity against Plasmodium berghei infected in mouse assessed as inhibition of parasitemia at 50 mg/kg, po administered as single dose measured on day 6 post drug exposure relative to untreated control
Assay type: functional
Details: 144 h
How it was run: as §2

Structure (SMILES) | inhibition in vivo at 50 mg/kg
CCCCc1cc2c(=O)c(C(=O)OC)c[nH]c2cc1OCCOc1ccccc1 | 49%
CCCCc1cc2c(=O)c(C(=O)NCCO)c[nH]c2cc1OCCOc1ccccc1 | < 1%
CCCCc1cc2c(=O)c(Br)c(C)[nH]c2cc1OCCOc1ccccc1 | 49.5%
COC(=O)c1c[nH]c2ccc(OCCc3ccccc3)cc2c1=O | < 1%

Test system: Plasmodium berghei
Assay: Antimalarial activity against GFP expressing Plasmodium berghei infected in mouse assessed as inhibition of parasitemia at 10 mg/kg, po administered on days 3, 4 and 5 and measured on day 6 post drug exposure by Giemsa staining based modified Thompson test
Assay type: functional
Details: 144 h

Structure (SMILES) | inhibition in vivo at 10 mg/kg
CCCCc1cc2c(=O)c(C(=O)OC)c[nH]c2cc1OCCOc1ccccc1 | < 1%
CCCCc1cc2c(=O)c(Br)c(C)[nH]c2cc1OCCOc1ccccc1 | 61%

Test system: Plasmodium berghei
Assay: Antimalarial activity against GFP expressing Plasmodium berghei infected in mouse assessed as average time for mouse death at 10 mg/kg, po administered on days 3, 4 and 5 and measured on day 6 post drug exposure by Giemsa staining based modified Thompson test
Assay type: functional
Details: not given

Structure (SMILES) | Time
CCCCc1cc2c(=O)c(C(=O)OC)c[nH]c2cc1OCCOc1ccccc1 | 13 days
CCCCc1cc2c(=O)c(Br)c(C)[nH]c2cc1OCCOc1ccccc1 | 13 days
O=C1C(O)=C([C@H]2CC[C@H](c3ccc(Cl)cc3)CC2)C(=O)c2ccccc21 [ATOVAQUONE] | 30 days

Test system: Plasmodium berghei
Assay: Antimalarial activity against GFP expressing Plasmodium berghei infected in mouse assessed as inhibition of parasitemia at 10 mg/kg, po administered on days 3, 4 and 5 and measured on day 13 post drug exposure by Giemsa staining based modified Thompson test
Assay type: functional, organism-based
Details: not given

Structure (SMILES) | Activity
CCCCc1cc2c(=O)c(Br)c(C)[nH]c2cc1OCCOc1ccccc1 | inactive
